Laboratory results from ChEMBL document CHEMBL1150245, “1-Aryl-2-dimethylaminomethyl-2-propen-1-one hydrochlorides and related adducts: A quest for selective cytotoxicity for malignant cells” (Bioorg Med Chem, 2008).
The source made the active and inactive calls. No cut-off for these calls is given here.

What was measured:
CCRF-CEM [1] = test: Cytotoxicity against human CEM cells after 72 hrs; format: functional, cell-based
Outline: (§1)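 Human transformed T-lymphocytes exposed to a range of compound concentrations at 37 °C for 72 h. IC50 is the concentration giving 50% inhibition of cell growth.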

[2] = Cytotoxicity against human Molt4/C8 cells after 72 hrs; format: functional, cell-based; conditions: MOLT-4, 72 h; outline: as §1
[3] = Cytotoxicity against human HGF cells; format: cell-based
Outline: (§2)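 CC50 is the concentration killing 50% of cells, tested up to a highest concentration of 400 μM. Each value is the average of two independent determinations.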

[4] = Cytotoxicity against human HPC cells; format: cell-based; outline: as §2
[5] = Cytotoxicity against human HPLF cells; format: cell-based; outline: as §2
HL-60 [6] = test: Cytotoxicity against human HL60 cells; format: functional; outline: as §2
HSC-2 [7] = test: Cytotoxicity against human HSC2 cells; format: functional; outline: as §2
HSC-4 = test: Cytotoxicity against human HSC4 cells; format: functional; outline: as §2
L1210 [8] = test: Cytotoxicity against mouse L1210 cells after 48 hrs; conditions: L1210, 48 h
CCRF-CEM [9] = test: Cytotoxicity against human CCRF-CEM cells; format: functional, cell-based
Outline: (§3)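 Part of a human tumour cell line panel screen run by a literature procedure with compounds at 10−8–10−4 M. GI50 is the concentration giving 50% growth inhibition. Where 50% inhibition was not reached at 100 μM, 100 μM was used as the value.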

K562 = test: Cytotoxicity against human K562 cells; format: functional, cell-based; outline: as §3
SR = test: Cytotoxicity against human SR cells; format: cell-based; outline: as §3
RPMI-8226 = test: Cytotoxicity against human RPMI8226 cells; format: functional, cell-based; outline: as §3
L1210 [10] = test: Cytotoxicity against mouse L1210 cells after 72 hrs; format: functional, cell-based; conditions: L1210, 72 h
HL-60 [11] = test: Induction of apoptosis in human HL60 cells after 6 hrs; format: functional, cell-based
Outline: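 Apoptosis read out as DNA fragmentation. 5 × 10^5 cells were incubated for 6 h with 0.5, 1, 2, 4, 8 or 16 μM compound. DNA was run alongside a molecular weight marker and scored for an internucleosomal ladder versus a smear. The experiment was repeated.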

HL-60 [12] = test: Induction of apoptosis assessed as activation of caspase 3 activity in human HL60 cells after 4 hrs; format: functional, cell-based
Outline: (§4)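 Caspase activation measured in neoplastic cells seeded at 4 × 10^4 cells and incubated with compound for 4 h. Each value is the mean of two or three experiments.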

HL-60 [13] = test: Induction of apoptosis assessed as activation of caspase 8 activity in human HL60 cells after 4 hrs; format: functional, cell-based; outline: as §4
HL-60 [14] = test: Induction of apoptosis assessed as activation of caspase 9 activity in human HL60 cells after 4 hrs; format: functional, cell-based; outline: as §4
HSC-2 [15] = test: Induction of apoptosis assessed as activation of caspase 3 activity in human HSC2 cells after 4 hrs; format: functional, cell-based; outline: as §4

Structure (SMILES) | IC50 (CCRF-CEM [1]) [µM] | IC50 [2] [µM] | CC50 [3] [µM] | CC50 [4] [µM] | CC50 [5] [µM] | CC50 (HL-60 [6]) [µM] | CC50 (HSC-2 [7]) [µM] | CC50 (HSC-4) [µM] | IC50 (L1210 [8]) [µM] | IC50 (CCRF-CEM [9]) [µM] | IC50 (K562) [µM] | IC50 (SR) [µM] | IC50 (RPMI-8226) [µM] | IC50 (L1210 [10]) [µM] | Activity (HL-60 [11]) | Activity (HL-60 [12]) | Activity (HL-60 [13]) | Activity (HL-60 [14]) | Activity (HSC-2 [15])
Cc1ccc(C(=O)C(CO)CN(C)C)cc1 (configuration not stated) | 8.22 | 21 | 4.9 | 5.7 | 9.8 | < 3.1 | 6.3 | 5.8 | 6.55 | – | – | – | – | – | – | – | – | – | –
CN(C)CC(CSCCO)C(=O)c1ccc([N+](=O)[O-])cc1 (configuration not stated) | > 500 | > 500 | 390 | 400 | 400 | 353 | 165 | 264 | > 500 | > 100 | > 100 | > 100 | 38 | – | – | – | – | – | –
CN(C)CC(CO)C(=O)c1ccc([N+](=O)[O-])cc1 (configuration not stated) | 12.2 | 36.8 | 271 | 227 | 176 | 35 | 73 | 99 | 42.6 | – | – | – | – | – | – | – | – | – | –
N[C@@H](Cc1ccc(N(CCCl)CCCl)cc1)C(=O)O [MELPHALAN] | – | – | > 200 | > 200 | > 200 | 6 | 35 | 81 | – | 6.17 | – | – | 66.1 | – | – | – | – | – | –
C=C(CN(C)C)C(=O)c1ccc(Cl)cc1 | 32.6 | 30.2 | 6.1 | 6 | 9.2 | < 3.1 | 5.1 | 6.4 | 26.5 | 3.31 | 3.47 | 3.98 | – | – | – | – | – | – | –
CN(C)CC(CO)C(=O)c1ccccc1 (configuration not stated) | 1.42 | 5.84 | 4.4 | 5.5 | 5.2 | 0.41 | 5.2 | 6.5 | 1.65 | – | – | – | – | – | – | – | – | – | –
C=C(CN(C)C)C(=O)c1ccc(C)cc1 | 11.4 | 35.5 | 6.1 | 6.9 | 8.1 | 0.45 | 3.4 | 7.6 | 11.1 | – | – | – | – | – | – | – | – | – | –
COc1ccc(C(=O)C(CO)CN(C)C)cc1 (configuration not stated) | 1.15 | 4.9 | 4 | 5.3 | 4.9 | 0.46 | 2.5 | 5.2 | 1.57 | – | 0.49 | – | 20 | – | – | – | – | – | –
C=C(CN(C)C)C(=O)c1ccccc1 | 65.6 | 146 | 26 | 31 | 52 | 12 | 29 | 33 | – | 0.4 | 2.19 | 0.55 | 1.91 | 52.2 | – | – | – | – | –
C=C(CN(C)C)C(=O)c1ccc([N+](=O)[O-])cc1 | 7.91 | 8.95 | 19.3 | 30 | 26 | 1.6 | 8.2 | 19 | 8.61 | – | – | – | – | – | – | – | – | – | –
C=C(CN(C)C)C(=O)c1ccc(OC)cc1 | 10.6 | 21.3 | 6.8 | 5.1 | 9.2 | < 3.4 | 5.9 | 6.1 | – | 0.37 | 1.05 | 14.5 | 21.4 | 5.08 | Active | Active | Active | Active | Active
CN(C)CC(CO)C(=O)c1ccc(Cl)cc1 (configuration not stated) | 33.1 | 30.9 | 5.8 | 5.4 | 12 | < 3.1 | 6 | 8 | 22 | 0.32 | 0.33 | 0.63 | – | – | – | – | – | – | –
